The results in this text go back to ChEMBL document CHEMBL4196177, “Synthesis, Evaluation, and Structure-Activity Relationship Study of Lanosterol Derivatives To Reverse Mutant-Crystallin-Induced Protein Aggregation” (J Med Chem, 2018).

Holding throughout (type): cell-based
The test system of assay [1] is T1, Beta-crystallin B2 (Homo sapiens), P43320 [V187E].
T1 sequence (whole entry): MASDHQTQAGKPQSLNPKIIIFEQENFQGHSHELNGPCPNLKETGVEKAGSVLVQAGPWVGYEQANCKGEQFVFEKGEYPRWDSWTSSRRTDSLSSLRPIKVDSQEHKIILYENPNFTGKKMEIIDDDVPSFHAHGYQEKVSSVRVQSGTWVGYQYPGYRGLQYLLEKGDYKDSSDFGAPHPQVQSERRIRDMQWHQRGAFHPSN
The assay is described as follows: Inhibition of beta-crystallin B2 V187E mutant (unknown origin)-induced intracellular protein aggregation expressed in human HLE-B3 cells at 4 uM incubated for 6 to 8 hrs by fluorescence microscopy relative to untreated control.

Assay [2] concerns T2, Alpha-crystallin B chain (Homo sapiens), P02511 [R120G].
T2 sequence (whole entry): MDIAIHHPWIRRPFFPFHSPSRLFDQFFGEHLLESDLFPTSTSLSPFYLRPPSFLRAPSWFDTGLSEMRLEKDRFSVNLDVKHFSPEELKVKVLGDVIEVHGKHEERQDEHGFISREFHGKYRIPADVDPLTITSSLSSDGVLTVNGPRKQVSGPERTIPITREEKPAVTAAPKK
The assay is described as follows: Inhibition of alpha-crystallin B R120G mutant (unknown origin)-induced intracellular protein aggregation expressed in human HeLa cells at 4 uM incubated for 6 to 8 hrs by fluorescence microscopy relative to untreated control. In a few lines:
(§1)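 Cells were transfected with mutant crystallin constructs using Lipofectamine 2000 and cultured for 16 h until the overexpressed mutants formed aggregates. Compounds were then added to the culture medium and incubated for 6~8 h. Aggregate dissolution was scored by fluorescence microscopy. For αB R120G, % inhibition at 0.4 and 4 µM was calculated against DMSO-treated cells; values are mean ± error.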

For assay [3] the test system is unchanged. The assay is described as follows: Inhibition of alpha-crystallin B R120G mutant (unknown origin)-induced intracellular protein aggregation expressed in human HeLa cells at 0.4 uM incubated for 6 to 8 hrs by fluorescence microscopy relative to untreated control. In a few lines:
as §1

The test system is the same in assay [4]. The assay is described as follows: Inhibition of alpha-crystallin B R120G mutant (unknown origin)-induced intracellular protein aggregation expressed in human HLE-B3 cells at 4 uM incubated for 6 to 8 hrs by fluorescence microscopy relative to untreated control. In a few lines: as §1
Assay [5] shares this test system. The assay is described as follows: Inhibition of alpha-crystallin B R120G mutant (unknown origin)-induced intracellular protein aggregation expressed in human HLE-B3 cells at 0.4 uM incubated for 6 to 8 hrs by fluorescence microscopy relative to untreated control. In a few lines:
as §1

For assay [6], the system named is T1, Beta-crystallin B2 (Homo sapiens), P43320 [V187E]. The assay is described as follows: Inhibition of beta-crystallin B2 V187E mutant (unknown origin)-induced intracellular protein aggregation expressed in human HeLa cells at 4 uM incubated for 6 to 8 hrs by fluorescence microscopy relative to untreated control.
For assay [7] the test system is unchanged. The assay is described as follows: Inhibition of beta-crystallin B2 V187E mutant (unknown origin)-induced intracellular protein aggregation expressed in human HeLa cells at 0.4 uM incubated for 6 to 8 hrs by fluorescence microscopy relative to untreated control.
Assay [8] shares this test system. The assay is described as follows: Inhibition of beta-crystallin B2 V187E mutant (unknown origin)-induced intracellular protein aggregation expressed in human HLE-B3 cells at 0.4 uM incubated for 6 to 8 hrs by fluorescence microscopy relative to untreated control.
Assay [9] relates to T3, Gamma-crystallin C (Homo sapiens), P07315 [G129C].
T3 sequence (whole entry): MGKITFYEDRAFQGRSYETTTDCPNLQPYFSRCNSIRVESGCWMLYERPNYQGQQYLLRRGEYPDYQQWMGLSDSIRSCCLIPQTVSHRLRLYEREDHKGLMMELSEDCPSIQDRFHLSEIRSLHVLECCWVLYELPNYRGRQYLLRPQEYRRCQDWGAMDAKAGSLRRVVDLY
The assay is described as follows: Inhibition of gamma-crystallin C G129C mutant (unknown origin)-induced intracellular protein aggregation expressed in human HeLa cells at 4 uM incubated for 6 to 8 hrs by fluorescence microscopy relative to untreated control.

Assay [10] has the same test system. The assay is described as follows: Inhibition of gamma-crystallin C G129C mutant (unknown origin)-induced intracellular protein aggregation expressed in human HeLa cells at 0.4 uM incubated for 6 to 8 hrs by fluorescence microscopy relative to untreated control.
Assay [11] shares this test system. The assay is described as follows: Inhibition of gamma-crystallin C G129C mutant (unknown origin)-induced intracellular protein aggregation expressed in human HLE-B3 cells at 4 uM incubated for 6 to 8 hrs by fluorescence microscopy relative to untreated control.
Assay [12] has the same test system. The assay is described as follows: Inhibition of gamma-crystallin C G129C mutant (unknown origin)-induced intracellular protein aggregation expressed in human HLE-B3 cells at 0.4 uM incubated for 6 to 8 hrs by fluorescence microscopy relative to untreated control.
Assay [13] deals with T4, Gamma-crystallin D (Homo sapiens), P07320 [W43R].
T4 sequence (whole entry): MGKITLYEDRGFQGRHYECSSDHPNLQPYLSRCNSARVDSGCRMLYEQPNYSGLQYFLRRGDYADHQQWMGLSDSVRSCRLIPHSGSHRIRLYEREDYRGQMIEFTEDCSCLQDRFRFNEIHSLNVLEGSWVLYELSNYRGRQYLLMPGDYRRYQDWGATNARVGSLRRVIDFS
The assay is described as follows: Inhibition of gamma-crystallin D W43R mutant (unknown origin)-induced intracellular protein aggregation expressed in human HeLa cells at 4 uM incubated for 6 to 8 hrs by fluorescence microscopy relative to untreated control.

Assay [14] has the same test system. The assay is described as follows: Inhibition of gamma-crystallin D W43R mutant (unknown origin)-induced intracellular protein aggregation expressed in human HeLa cells at 0.4 uM incubated for 6 to 8 hrs by fluorescence microscopy relative to untreated control.
Assay [15] shares this test system. The assay is described as follows: Inhibition of gamma-crystallin D W43R mutant (unknown origin)-induced intracellular protein aggregation expressed in human HLE-B3 cells at 4 uM incubated for 6 to 8 hrs by fluorescence microscopy relative to untreated control.
Assay [16] shares this test system. The assay is described as follows: Inhibition of gamma-crystallin D W43R mutant (unknown origin)-induced intracellular protein aggregation expressed in human HLE-B3 cells at […] incubated for 6 to 8 hrs by fluorescence microscopy relative to untreated control.
In assay [17] the test system is T5, Alpha-crystallin A chain (Homo sapiens), P02489 [Y118D].
T5 sequence (whole entry): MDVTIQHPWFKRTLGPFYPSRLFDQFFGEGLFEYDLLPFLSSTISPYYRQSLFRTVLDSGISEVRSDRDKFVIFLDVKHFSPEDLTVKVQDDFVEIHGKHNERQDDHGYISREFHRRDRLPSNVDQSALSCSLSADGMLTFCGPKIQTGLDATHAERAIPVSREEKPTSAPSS
The assay is described as follows: Inhibition of alpha-crystallin A Y118D mutant (unknown origin)-induced intracellular protein aggregation expressed in human HeLa cells at 4 uM incubated for 6 to 8 hrs by fluorescence microscopy relative to untreated control.

For assay [18] the test system is unchanged. The assay is described as follows: Inhibition of alpha-crystallin A Y118D mutant (unknown origin)-induced intracellular protein aggregation expressed in human HeLa cells at 0.4 uM incubated for 6 to 8 hrs by fluorescence microscopy relative to untreated control.
Assay [19] has the same test system. The assay is described as follows: Inhibition of alpha-crystallin A Y118D mutant (unknown origin)-induced intracellular protein aggregation expressed in human HLE-B3 cells at 4 uM incubated for 6 to 8 hrs by fluorescence microscopy relative to untreated control.
The test system is the same in assay [20]. The assay is described as follows: Inhibition of alpha-crystallin A Y118D mutant (unknown origin)-induced intracellular protein aggregation expressed in human HLE-B3 cells at 0.4 uM incubated for 6 to 8 hrs by fluorescence microscopy relative to untreated control.

Active and inactive are the calls of the source. No cut-off for these calls is given here.

In the case of `C[C@H](CCCC(C)(C)O)[C@H]1CC[C@@]2(C)[C@@]34CC[C@H]5C(C)(C)/C(=N/O)CC[C@]5(C)[C@]3(CC[C@]12C)O4`, the inhibition entry in [1], in assay [2], in [3], in [4], in assay [5] and in assay [6] was “inactive” each time. Further, the inhibition result in assay [7], in [8], in assay [9], in [10], in assay [11] and in assay [12] was “inactive” throughout. Also, the inhibition result in assay [13], in [14], in [15], in assay [16], in [17] and in assay [18] was “inactive” throughout. The inhibition entry in [19] and in assay [20] was “inactive” in each case.

With `C[C@H](CCCC(C)(C)O)[C@H]1CC[C@@]2(C)C3=C(CC[C@]12C)[C@@]1(C)CCC(=O)C(C)(C)[C@@H]1CC3`, the inhibition entry in [1], in assay [2], in assay [3], in assay [4], in assay [5] and in [6] was “Active” each time. Also, the inhibition result in [7], in assay [8], in assay [9], in [10], in assay [11] and in assay [12] was “Active” in each case. Besides, the inhibition entry in assay [13], in [14], in [15], in [16], in [17] and in assay [18] was “Active” in each case. The inhibition result in [19] and in [20] was “Active” throughout.

Take `C[C@H](CCCC(C)(C)O)[C@H]1CC[C@@]2(C)C3=C(CC[C@]12C)[C@@]1(C)C[C@@H](F)[C@H](O)C(C)(C)[C@@H]1CC3`: the inhibition result in assay [1], in assay [2], in [3], in [4], in [5] and in [6] was “Active” each time. Besides, the inhibition entry in assay [7], in assay [8], in assay [9], in [10], in assay [11] and in [12] was “Active” in each case. In addition, the inhibition result in [13], in assay [14], in assay [15], in [16], in assay [17] and in assay [18] was “Active” throughout. Moreover, the inhibition result in assay [19] and in assay [20] was “Active” each time.

With `C[C@H](CCCC(C)(C)O)[C@H]1CC[C@@]2(C)C3=CC[C@H]4C(C)(C)[C@@H](O)CC[C@]4(C)C3=CC[C@]12C`, the inhibition entry in assay [1], in assay [2], in [3], in assay [4], in [5] and in assay [6] was “Active” each time. Further, the inhibition result in [7], in [8], in assay [9], in assay [10], in assay [11] and in assay [12] was “Active” each time. Moreover, the inhibition entry in assay [13], in assay [14], in assay [15], in assay [16], in assay [17] and in assay [18] was “Active” throughout. The inhibition entry in assay [19] and in assay [20] was “Active” in each case.

On to `C[C@H](CCCC(C)(C)O)[C@H]1CC[C@@]2(C)C3=C(CC[C@]12C)[C@@]1(C)C[C@@H](F)[C@@H](O)C(C)(C)[C@@H]1CC3`, for which the inhibition entry in [1], in assay [2], in [3], in assay [4], in assay [5] and in assay [6] was “Active” each time. The inhibition result in assay [7], in assay [8], in assay [9], in assay [10], in [11] and in assay [12] was “Active” in each case. The inhibition entry in assay [13], in assay [14], in assay [15], in assay [16], in [17] and in [18] was “Active” each time. Also, the inhibition result in assay [19] and in assay [20] was “Active” in each case.
